Experimental data: ChEMBL document CHEMBL1125331, “6-Hydroxy-3-n-propyl-2,3,4,5-tetrahydro-1H-3-benzazepine and analogs: new centrally acting 5-HT1A receptor agonists” (J Med Chem, 1992)
“And” between values parts separate entries of the source, which are not always exact repeats. Equal entries are not always repeated.

Columns and labels:
[1] = molecular target: T1, 5-hydroxytryptamine receptor 1A (Rattus norvegicus, UniProt P19327); assay: Inhibitory activity against 5-hydroxytryptamine 1A receptor in rats, using [3H]8-OH-DPAT as radioligand
T1 sequence (P19327 whole entry): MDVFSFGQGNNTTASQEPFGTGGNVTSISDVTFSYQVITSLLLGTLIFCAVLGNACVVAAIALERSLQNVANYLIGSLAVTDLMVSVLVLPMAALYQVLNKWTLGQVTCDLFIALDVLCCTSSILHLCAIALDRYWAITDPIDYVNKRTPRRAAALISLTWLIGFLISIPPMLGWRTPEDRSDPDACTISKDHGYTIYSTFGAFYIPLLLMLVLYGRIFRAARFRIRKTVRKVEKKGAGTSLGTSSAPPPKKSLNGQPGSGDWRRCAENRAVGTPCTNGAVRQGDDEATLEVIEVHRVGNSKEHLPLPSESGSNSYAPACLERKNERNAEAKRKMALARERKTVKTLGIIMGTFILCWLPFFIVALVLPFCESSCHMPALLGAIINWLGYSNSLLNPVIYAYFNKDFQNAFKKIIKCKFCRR
In short: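 Rat whole-brain membranes (minus brainstem and cerebellum) in 50 mM Tris pH 8.0 with 120 mM NaCl, 4 mM CaCl2, 4 mM MgCl2 and 10 μM pargyline. Rapid filtration, then scintillation counting. Nonspecific binding defined with 10 μM 5-HT. IC50 by semi-log plot and linear regression.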

D(2) dopamine receptor = D(2) dopamine receptor (Rattus norvegicus, UniProt P61169); assay: Inhibitory activity against Dopamine receptor D2 in rats using [3H]spiperone as radioligand
Chain of D(2) dopamine receptor (P61169 whole entry): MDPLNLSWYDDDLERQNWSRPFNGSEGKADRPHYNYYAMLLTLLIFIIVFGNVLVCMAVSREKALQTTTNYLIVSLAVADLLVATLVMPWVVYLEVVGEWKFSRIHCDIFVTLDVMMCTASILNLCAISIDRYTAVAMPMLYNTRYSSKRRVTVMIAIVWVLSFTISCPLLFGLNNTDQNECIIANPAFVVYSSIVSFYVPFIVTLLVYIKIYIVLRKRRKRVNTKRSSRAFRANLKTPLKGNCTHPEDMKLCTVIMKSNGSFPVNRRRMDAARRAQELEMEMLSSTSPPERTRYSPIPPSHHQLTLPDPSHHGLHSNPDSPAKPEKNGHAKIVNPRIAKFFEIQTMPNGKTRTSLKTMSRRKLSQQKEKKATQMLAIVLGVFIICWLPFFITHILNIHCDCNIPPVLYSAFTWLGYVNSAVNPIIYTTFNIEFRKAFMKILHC
In short: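 Rat striatal membranes in 50 mM potassium phosphate buffer pH 7.4 were incubated with 0.5 nM [3H]spiperone for 10 min at 37 °C. Specific binding was defined with 10 μM 6,7-ADTN.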

Rattus norvegicus [2] = assay: Effect evaluated in vivo on 5-HTP accumulation in limbic system at a dose 50 umol/kg (s.c.); format: functional
In short: (§1)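 Male Sprague-Dawley rats (200–300 g) were pretreated with reserpine 5 mg/kg sc 18 h before. Test compound was given sc at 5 mL/kg in neutral solution. 5-HT synthesis rate was indexed by […] 5-HTP accumulation after decarboxylase inhibition with NSD 1015, measured by HPLC-electrochemical detection. Dose-response used 4–6 dose levels, n = 4.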

Rattus norvegicus [3] = assay: Effect evaluated in vivo on 5-HTP accumulation in corpus striatum at a dose 50 umol/kg (s.c.); format: functional
In short: (§2)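 Male Sprague-Dawley rats (200–300 g) were pretreated with reserpine 5 mg/kg sc 18 h beforehand. Test drug was given at neutral pH, 5 mL/kg. Aromatic amino acid decarboxylase was blocked with NSD 1015. 5-HTP in the dissected brain region was assayed by HPLC with electrochemical detection.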

Rattus norvegicus [4] = assay: Effect evaluated in vivo on 5-HTP accumulation in NE-rich hemispheres at a 50 dose uM/kg(sc); format: functional; in short: as §2
Rattus norvegicus [5] = assay: The compound was tested in vivo for locomotor activity in rats at 50 umol/kg after subcutaneous administration; format: functional
In short: (§3)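 Male Sprague-Dawley rats received reserpine 5 mg/kg sc in the neck 18 h before testing. Test compound was given sc in the neck (n = 4). Rats were placed singly in photocell motility meters immediately after dosing, and counts were accumulated over 30 min (tests 9 a.m.–1 p.m.). Gross behaviour, including 5-HT syndrome, was observed throughout.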

Rattus norvegicus [6] = assay: Effect evaluated in vivo on DA synthesis in limbic system at ED50 umol/kg after peroral administration; format: functional
In short: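 Oral dosing in male Sprague-Dawley rats (200–300 g) pretreated with reserpine 5 mg/kg sc 18 h before. After decarboxylase inhibition with NSD 1015, brain 5-HTP or dopa accumulation (HPLC-electrochemical detection) indexed 5-HT synthesis, DA synthesis (limbic) or NE synthesis (hemispheres, mainly cortex).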

Rattus norvegicus [7] = assay: Effect evaluated in vivo on DA synthesis in limbic system at ED50 umol/kg after subcutaneous administration; format: functional
In short: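 Male Sprague-Dawley rats (200–300 g) pretreated with reserpine (5 mg/kg sc, 18 h before), then given the test drug sc; neutral solutions at 5 mL/kg. Dopa accumulation after decarboxylase inhibition with NSD 1015 indexes DA synthesis rate in limbic tissue, assayed by HPLC with electrochemical detection.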

Rattus norvegicus [8] = assay: Effect evaluated in vivo on 5-HT synthesis in limbic system at ED50 umol/kg after subcutaneous administration; settings: sc
Rattus norvegicus [9] = assay: The compound was tested in vivo for locomotor activity in rats at 0.2 umol/kg after subcutaneous administration
Rattus norvegicus [10] = assay: Effect evaluated in vivo on 5-HTP accumulation in limbic system at a dose 25 umol/kg (s.c.); format: functional; in short: as §1
Rattus norvegicus [11] = assay: Effect evaluated in vivo on 5-HTP accumulation in limbic system at a dose 6.25 umol/kg (s.c.); format: functional; in short: as §1
Rattus norvegicus [12] = assay: Effect evaluated in vivo on NE synthesis in NE-rich hemispheres at a 0.20 dose uM/kg(sc); format: functional
In short: (§4)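 Rats pretreated with reserpine 5 mg/kg sc 18 h before received test compound sc at 5 mL/kg in neutral solution. After decarboxylase inhibition with NSD 1015, dopa accumulation in hemispheres (mainly cortex) was measured by HPLC-electrochemical detection as an index of NE synthesis. Dose-response used 4–6 dose levels, n = 4.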

Rattus norvegicus [13] = assay: Effect evaluated in vivo on NE synthesis in NE-rich hemispheres at a 0.39 dose uM/kg(sc); format: functional; in short: as §4
Rattus norvegicus [14] = assay: Effect evaluated in vivo on NE synthesis in NE-rich hemispheres at a 1.56 dose uM/kg(sc); format: functional; in short: as §4
Rattus norvegicus [15] = assay: Effect evaluated in vivo on NE synthesis in NE-rich hemispheres at a 25 dose uM/kg(sc); format: functional; in short: as §4
Rattus norvegicus [16] = assay: Effect evaluated in vivo on NE synthesis in NE-rich hemispheres at a 6.25d ose uM/kg(sc); format: functional; in short: as §4
Rattus norvegicus [17] = assay: Effect evaluated in vivo on 5-HTP accumulation in corpus striatum at a dose 25 umol/kg (s.c.); format: functional; in short: as §2
Rattus norvegicus [18] = assay: Effect evaluated in vivo on 5-HTP accumulation in limbic system after subcutaneous administration; format: functional; settings: sc; in short: as §2
Rattus norvegicus [19] = assay: Effect evaluated in vivo on NE synthesis in NE-rich hemispheres after subcutaneous administration; format: functional; settings: sc; in short: as §4
Rattus norvegicus [20] = assay: Effect evaluated in vivo on 5-HTP accumulation in corpus striatum at a dose 6.25 umol/kg (s.c.); format: functional; in short: as §2
Rattus norvegicus [21] = assay: Effect evaluated in vivo on 5-HTP accumulation in limbic system at a dose 0.20 umol/kg (s.c.); format: functional; in short: as §2
Rattus norvegicus [22] = assay: Effect evaluated in vivo on 5-HTP accumulation in limbic system at a dose 0.39 umol/kg (s.c.); format: functional; in short: as §2
Rattus norvegicus [23] = assay: Effect evaluated in vivo on 5-HTP accumulation in limbic system at a dose 1.56 umol/kg (s.c.); format: functional; in short: as §1
Rattus norvegicus [24] = assay: Effect evaluated in vivo on 5-HTP accumulation in corpus striatum after subcutaneous administration; format: functional; settings: sc; in short: as §2
Rattus norvegicus [25] = assay: Effect evaluated in vivo on 5-HTP accumulation in corpus striatum at a dose 0.20 umol/kg (s.c.); format: functional; in short: as §2
Rattus norvegicus [26] = assay: The compound was tested in vivo for locomotor activity in rats at 25 umol/kg after subcutaneous administration; format: functional; in short: as §3
Rattus norvegicus [27] = assay: Effect evaluated in vivo on 5-HTP accumulation in corpus striatum at a dose 0.39 umol/kg (s.c.); format: functional; in short: as §2
Rattus norvegicus [28] = assay: Effect evaluated in vivo on 5-HTP accumulation in NE-rich hemispheres at a 0.20 dose uM/kg(sc); format: functional; in short: as §2
Rattus norvegicus [29] = assay: Effect evaluated in vivo on 5-HTP accumulation in NE-rich hemispheres at a 0.39 dose uM/kg(sc); format: functional; in short: as §2
Rattus norvegicus [30] = assay: Effect evaluated in vivo on 5-HTP accumulation in corpus striatum at a dose 1.56 umol/kg (s.c.); format: functional; in short: as §2
Rattus norvegicus [31] = assay: Effect evaluated in vivo on 5-HTP accumulation in corpus striatum at a dose 100 umol/kg (s.c.); format: functional; in short: as §2
Rattus norvegicus [32] = assay: Effect evaluated in vivo on 5-HTP accumulation in limbic system at a dose 100 umol/kg (s.c.); format: functional; in short: as §1
Rattus norvegicus [33] = assay: Effect evaluated in vivo on 5-HTP accumulation in NE-rich hemispheres at a 1.56 dose uM/kg(sc); format: functional; in short: as §2
Rattus norvegicus [34] = assay: Effect evaluated in vivo on 5-HTP accumulation in NE-rich hemispheres at a 100 dose uM/kg(sc); format: functional; in short: as §2
Rattus norvegicus [35] = assay: Effect evaluated in vivo on 5-HTP accumulation in NE-rich hemispheres at a 25 dose uM/kg(sc); format: functional; in short: as §2

Q: Which IC50 [1] does the source give for `CCN1CCc2cccc(OC)c2CC1` here?
A: 210 nM

Q: And the IC50 (D(2) dopamine receptor)?
A: 2200 nM

Q: What about the Control (Rattus norvegicus [2]) of the same compound?
A: 66%

Q: And the Control (Rattus norvegicus [3])?
A: 66%

Q: And the Control (Rattus norvegicus [4])?
A: 64%

Q: And the Locomotor activity (Rattus norvegicus [5])?
A: 62

Q: For `CCCN(CCC)C1CCc2cccc(O)c2C1` (stereo unspecified) [8-OH-DPAT], which ED50 (Rattus norvegicus [6]) is on record?
A: 3 µM/kg and 7.9 µM/kg and 7.6 µM/kg

Q: What about the ED50 (Rattus norvegicus [7]) of the same compound?
A: 0.052 µM/kg and 0.063 µM/kg

Q: What about the ED50 (Rattus norvegicus [8]) of the same compound?
A: 0.052 µmol/kg

Q: And the Locomotor activity (Rattus norvegicus [9])?
A: 66

Q: Which IC50 [1] does the source give for `CCCN1CCc2cccc(O)c2CC1` here?
A: 81 nM

Q: What about the IC50 (D(2) dopamine receptor) of the same compound?
A: > 100000 nM

Q: And the Control (Rattus norvegicus [10])?
A: 76%

Q: And the Control (Rattus norvegicus [11])?
A: 51%

Q: What about the Control (Rattus norvegicus [12]) of the same compound?
A: 115%

Q: And the Control (Rattus norvegicus [13])?
A: 129%

Q: And the Control (Rattus norvegicus [14])?
A: 73%

Q: And the Control (Rattus norvegicus [15])?
A: 72%

Q: What about the Control (Rattus norvegicus [16]) of the same compound?
A: 53%

Q: And the Control (Rattus norvegicus [17])?
A: 75%

Q: What about the ED50 (Rattus norvegicus [18]) of the same compound?
A: 1.3 µmol/kg

Q: And the ED50 (Rattus norvegicus [19])?
A: 1.4 µmol/kg

Q: And the Control (Rattus norvegicus [20])?
A: 67%

Q: What about the Control (Rattus norvegicus [21]) of the same compound?
A: 117%

Q: And the Control (Rattus norvegicus [22])?
A: 129%

Q: What about the Control (Rattus norvegicus [23]) of the same compound?
A: 70%

Q: And the ED50 (Rattus norvegicus [24])?
A: 2.2 µmol/kg

Q: What about the Control (Rattus norvegicus [25]) of the same compound?
A: 125%

Q: What about the Locomotor activity (Rattus norvegicus [26]) of the same compound?
A: 102

Q: And the Control (Rattus norvegicus [27])?
A: 135%

Q: `CCCN1CCc2ccc(O)cc2CC1` was tested. Which IC50 (D(2) dopamine receptor) did it give?
A: 10000 nM

Q: And the Control (Rattus norvegicus [10])?
A: 105%

Q: What about the Control (Rattus norvegicus [28]) of the same compound?
A: 128%

Q: And the Control (Rattus norvegicus [29])?
A: 119%

Q: And the Control (Rattus norvegicus [30])?
A: 110%

Q: And the Control (Rattus norvegicus [31])?
A: 77%

Q: And the Control (Rattus norvegicus [17])?
A: 107%

Q: And the Control (Rattus norvegicus [21])?
A: 122%

Q: What about the Control (Rattus norvegicus [22]) of the same compound?
A: 121%

Q: And the Control (Rattus norvegicus [23])?
A: 80%

Q: And the Control (Rattus norvegicus [32])?
A: 81%

Q: What about the Control (Rattus norvegicus [33]) of the same compound?
A: 114%

Q: And the Control (Rattus norvegicus [34])?
A: 78%

Q: What about the Control (Rattus norvegicus [35]) of the same compound?
A: 113%

Q: What about the Control (Rattus norvegicus [25]) of the same compound?
A: 118%

Q: And the Control (Rattus norvegicus [27])?
A: 106%
